Measurements as given in ChEMBL document CHEMBL4364287, “Enhanced Inhibition of Influenza A Virus Adhesion by Di- and Trivalent Hemagglutinin Inhibitors” (J Med Chem, 2019).
Activity calls are given as the source filed them. The calls are words filed in the database; no cut-off is given here.

Columns and labels:
[1] = system: Influenza A virus (A/Netherlands/178/1995(H3N2)); experiment: Potency index, ratio of compound 8 IC50 to test compound IC50 for Inhibition of Influenza A virus (A/Netherlands/178/1995(H3N2)) H3 hemagglutinin expressed in Influenza virus WU95 assessed as reduction in human erythrocytes hemagglutination; format: cell-based
Influenza A virus [2] = experiment: Antiviral activity against Influenza A virus WU95 expressing Influenza A virus (A/Netherlands/178/1995(H3N2)) H3 hemagglutinin infected in MDCK2 cells assessed as reduction in virus-induced cytopathogenicity preincubated with virus for 4 hrs followed by cell infection and measured after 3 days by DAPI staining-based assay; format: functional, organism-based
How it was run: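 WU95 virus was preincubated 4 h at room temperature in Opti-mem with varying compound concentrations. It was then inoculated onto confluent MDCK-II cells at MOI 0.005 and held 3 days with 1 µg/ml TPCK-trypsin to allow multiple rounds of infection. Cells were fixed and DAPI-stained, and monolayers inspected visually; absence of stained cells was taken as cell killing.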

[3] = Inhibition of sensor loaded biotinylated-LAMP1 binding to Influenza A virus (A/Netherlands/178/1995(H3N2)) H3 hemagglutinin expressed in Influenza virus WU95 in presence of NA inhibitor oseltamivir carboxylate by biolayer interferometric analysis
How it was run: (§1)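 OctetRed BLI: streptavidin sensors were saturated with biotinylated LAMP1 in PBS pH 7.4. They were dipped into WU95 (8 HAU, 2.5 × 10^8 particles per well) preincubated 4 h at room temperature with compound and 10 µM (end concentration) oseltamivir carboxylate. Initial binding rate was compared with a no-compound control.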

[4] = Inhibition of Influenza A virus (A/Netherlands/178/1995(H3N2)) H3 hemagglutinin expressed in Influenza virus WU95 assessed as reduction in human erythrocytes hemagglutination preincubated for 4 hrs followed by erythrocytes addition and measured after 2 hrs; format: cell-based
How it was run: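 Four hemagglutination units of virus were preincubated 4 h at room temperature with limiting compound dilutions in the presence of oseltamivir carboxylate. Then 0.5% (v/v) erythrocytes were added for 2 h at 4 °C. The lowest inhibiting concentration was recorded; two experiments were run in duplicate and means are reported.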

[5] = system: Influenza A virus (A/Bilthoven/1761/1976(H3N2)); experiment: Inhibition of sensor loaded biotinylated-LAMP1 binding to Influenza A virus (A/Bilthoven/1761/1976(H3N2)) H3 hemagglutinin expressed in Influenza virus VI75 at 3 uM in presence of NA inhibitor oseltamivir carboxylate by biolayer interferometric analysis
How it was run: (§2)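 BLI with streptavidin sensors loaded to saturation with biotinylated LAMP1 (PBS, pH 7.4). VI75 virus was preincubated 4 h at room temperature with 3 µM compound, without or with 10 µM oseltamivir carboxylate. Initial virus binding rate was compared with a compound-free control.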

[6] = system: Influenza A virus (A/duck/Hunan/795/2002(H5N1)); experiment: Inhibition of sensor loaded biotinylated-LAMP1 binding to Influenza A virus (A/duck/Hunan/795/2002 (H5N1)) […] expressed in Influenza virus H5N1 by biolayer interferometric analysis relative to control
Influenza A virus [7] = experiment: Antiviral activity against Influenza A virus WU95 expressing Influenza A virus (A/Netherlands/178/1995(H3N2)) H3 hemagglutinin infected in MDCK2 cells preincubated with virus for 4 hrs followed by cell infection and measured at 7 hrs post-infection by DAPI staining-based assay; format: functional, organism-based
How it was run: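 Single-cycle infection: WU95 in Opti-mem was preincubated 4 h at room temperature with varying compound concentrations. Confluent MDCK-II cells were inoculated in triplicate at MOI 0.005 and fixed at 7 h post-infection in methanol (−20 °C, 5 min). Cells were immunostained for nucleoprotein (HB65, Alexa 488 secondary), counterstained with DAPI, and infected cells per well were counted.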

MDCK-II = experiment: Cytotoxicity against MDCK2 cells assessed as reduction in cell viability measured after 24 hrs by WST1 assay; format: cell-based, Canis lupus familiaris; details: dog
How it was run: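 MDCK-II cells were incubated 24 h in Opti-mem with compounds at different concentrations. Cell number and viability were then read by WST-1 assay.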

[8] = system: Influenza A virus (A/Bilthoven/1761/1976(H3N2)); experiment: Inhibition of sensor loaded biotinylated-LAMP1 binding to Influenza A virus (A/Bilthoven/1761/1976(H3N2)) H3 hemagglutinin expressed in Influenza virus VI75 at 3 uM by biolayer interferometric analysis; how it was run: as §2
[9] = system: Influenza A virus (A/Netherlands/178/1995(H3N2)); experiment: Inhibition of sensor loaded biotinylated-LAMP1 binding to Influenza A virus (A/Netherlands/178/1995(H3N2)) H3 hemagglutinin expressed in Influenza virus WU95 at 3 uM in presence of NA inhibitor oseltamivir carboxylate by biolayer interferometric analysis; how it was run: as §1
[10] = Inhibition of sensor loaded biotinylated-LAMP1 binding to Influenza A virus (A/Netherlands/602/2009(H1N1)) […] by biolayer interferometric analysis
[11] = system: Influenza A virus (A/Netherlands/178/1995(H3N2)); experiment: Potency index, ratio of compound 7 IC50 to test compound IC50 for inhibition of sensor loaded biotinylated-LAMP1 binding to Influenza A virus (A/Netherlands/178/1995(H3N2)) H3 hemagglutinin expressed in Influenza virus WU95

## CC(=O)N[C@H]1[C@H](O[C@H]2[C@@H](O)[C@@H](CO)O[C@@H](O[C@H]3[C@H](O)[C@@H](O)[C@H](n4cc(-c5ccc(-c6cn(CCCC(=O)Nc7cccc(-c8cc(-c9cccc(NC(=O)CCCn%10cc(-c%11ccc(-c%12cn([C@@H]%13O[C@H](CO)[C@@H](O[C@@H]%14O[C@H](CO)[C@H](O)[C@H](O[C@@H]%15O[C@H](CO)[C@@H](O[C@@H]%16O[C@H](CO[C@]%17(C(=O)O)C[C@H](O)[C@@H](NC(C)=O)[C@H]([C@H](O)[C@H](O)CO)O%17)[C@H](O)[C@H](O)[C@H]%16O)[C@H](O)[C@H]%15NC(C)=O)[C@H]%14O)[C@H](O)[C@H]%13O)nn%12)cc%11)nn%10)c9)cc(-c9cccc(NC(=O)CCCn%10cc(-c%11ccc(-c%12cn([C@@H]%13O[C@H](CO)[C@@H](O[C@@H]%14O[C@H](CO)[C@H](O)[C@H](O[C@@H]%15O[C@H](CO)[C@@H](O[C@@H]%16O[C@H](CO[C@]%17(C(=O)O)C[C@H](O)[C@@H](NC(C)=O)[C@H]([C@H](O)[C@H](O)CO)O%17)[C@H](O)[C@H](O)[C@H]%16O)[C@H](O)[C@H]%15NC(C)=O)[C@H]%14O)[C@H](O)[C@H]%13O)nn%12)cc%11)nn%10)c9)c8)c7)nn6)cc5)nn4)O[C@@H]3CO)[C@@H]2O)O[C@H](CO)[C@@H](O[C@@H]2O[C@H](CO[C@]3(C(=O)O)C[C@H](O)[C@@H](NC(C)=O)[C@H]([C@H](O)[C@H](O)CO)O3)[C@H](O)[C@H](O)[C@H]2O)[C@@H]1O
[1]
  Ratio IC50: 38
Influenza A virus [2]
  Activity: Active
[3]
  IC50: 0.71 µM
[4]
  Ki: 9.4 µM
[5]
  inhibition: Active
[6]
  Imax: 50%
Influenza A virus [7]
  IC50: 4.4 µM
MDCK-II
  Activity: Non-Toxic
[8]
  inhibition: Active
[9]
  inhibition: Active
[10]
  IC50: 2.7 µM
[11]
  Ratio IC50: 428
